Seven compounds from ChEMBL document CHEMBL1137567, “First example of phosphoramidate approach applied to a 4'-substituted purine nucleoside (4'-azidoadenosine): conversion of an inactive nucleoside to a submicromolar compound versus hepatitis C virus” (J Med Chem, 2007) can be followed below.

Series [1] relates to Hepatitis C virus. As to the kind of experiment: Inhibition of HCV 1b in Huh7 cells by replicon assay. Type of series: functional, organism-based, Hepacivirus hominis. The conditions noted are these: Huh-7. In short, it runs like this:
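Huh-7-derived line 2209-23 stably carrying a bicistronic HCV genotype 1b replicon with a renilla luciferase reporter. Replication was read out by the reporter. The EC50 is the concentration reducing HCV replication by 50%.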
(Replicon systems follow genome replication, usually without infectious particles.)

Series [2] is described as follows: Cytotoxicity activity against Huh7 cells by WST assay. Type of series: cell-based, Huh-7. Particulars: human. In short, it runs like this: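 Cytotoxicity was read out as the CC50, the concentration lowering cell viability by 50%, from a WST viability readout. Cells were the HCV replicon cell line 2209-23, derived from Huh-7 and carrying a stable genotype 1b bicistronic replicon with a renilla luciferase reporter.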

In series [1], `CCOC(=O)[C@H](C)NP(=O)(OC[C@@]1(N=[N+]=[N-])O[C@@H](n2cnc3c(N)ncnc32)[C@H](O)[C@@H]1O)Oc1ccccc1` (some centres undefined) gave an EC50 of 1.5 µM. Besides, the CC50 in series [2] is greater than 100 µM.

As to `CCOC(=O)[C@H](C)NP(=O)(OC[C@@]1(N=[N+]=[N-])O[C@@H](n2cnc3c(N)ncnc32)[C@H](O)[C@@H]1O)Oc1cccc2ccccc12` (some centres undefined), in series [1], the EC50 stood at 0.59 µM. This compound displayed a CC50 in series [2] greater than 100 µM.

`C[C@H](NP(=O)(OC[C@@]1(N=[N+]=[N-])O[C@@H](n2cnc3c(N)ncnc32)[C@H](O)[C@@H]1O)Oc1cccc2ccccc12)C(=O)OC(C)(C)C` (some centres undefined) returned an EC50 in series [1] greater than 100 µM. Besides, in series [2], the CC50 was greater than 100 µM.

The compound `C[C@H](NP(=O)(OC[C@@]1(N=[N+]=[N-])O[C@@H](n2cnc3c(N)ncnc32)[C@H](O)[C@@H]1O)Oc1ccccc1)C(=O)OCc1ccccc1` (some centres undefined) displayed an EC50 in series [1] of 4 µM. This compound returned a CC50 in series [2] greater than 100 µM.

Compound `[N-]=[N+]=N[C@]1(CO)O[C@@H](n2cnc3c(N)ncnc32)[C@H](O)[C@@H]1O` registered an EC50 in series [1] greater than 100 µM. Besides, the CC50 in series [2] is greater than 100 µM.

In series [1], `C[C@H](NP(=O)(OC[C@@]1(N=[N+]=[N-])O[C@@H](n2cnc3c(N)ncnc32)[C@H](O)[C@@H]1O)Oc1ccccc1)C(=O)OC(C)(C)C` (some centres undefined) gave an EC50 greater than 100 µM. The CC50 in series [2] was greater than 100 µM.

In series [1], `C[C@H](NP(=O)(OC[C@@]1(N=[N+]=[N-])O[C@@H](n2cnc3c(N)ncnc32)[C@H](O)[C@@H]1O)Oc1cccc2ccccc12)C(=O)OCc1ccccc1` (some centres undefined) showed an EC50 of 0.22 µM. In series [2], this compound came in with a CC50 greater than 100 µM.

The term EC50 denotes the midpoint of the concentration-response curve. Usually CC50 stands for the concentration giving 50% cytotoxicity. A lower CC50 goes with greater toxicity to the cells.
